Inconclusive results are not listed.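 The calls were made as follows, unless noted: active = viability at or below 27.92% in each of two runs, the all-compound median minus 4 SD; inconclusive = no clear call, values can overlap the other calls; inactive = the rest.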
What was measured:
[1] = OD615 S. cerevisiae growth inhibition, permissive medium, pilot counter-assay, permissive growth control for S. cerevisiae lifespan shortening project (AID 705;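 active = growth inhibition above 25% in both replicates, a cutoff set 3 SD above the mean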); conditions: OD615, 24 h, at 10 µM, hits give high values
Outline: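 Material: engineered DeaD yeast; compound dosing: one dose 10 µM, DMSO 0.25% final; measure: yeast growth inhibition indicated by reduced 24 h OD615; detection: OD615 turbidity read; incubation: cells pre-grown 4 h, then 24 h compound exposure, 30 °C humidified; medium: permissive synthetic complete medium with raffinose and galactose carbon sources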

[2] = Restrictive medium S. cerevisiae growth inhibition, OD615, pilot screen of yeast lifespan reduction project, restrictive growth control (AID 706;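 active = growth inhibition above a set limit, 3 SD over mean compound inhibition, in both replicates, cut at about 43% in these data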;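 also: modified DeaD lifespan yeast strain shifted to restrictive glucose medium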); conditions: OD615, 48 h, at 10 µM, hits give high values
Outline: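 material = engineered S. cerevisiae DeaD strain | medium = glucose-based CSMM-D restrictive medium | times = 4 h pre-incubation, 48 h exposure at 30 °C | technique = OD615 absorbance reading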

[3] = viability gain of MRP-1-high H69AR cells under doxorubicin, pilot screen, MRP-1 activator project, CellTiter-Glo, duplicate (AID 807;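 active = viability increase at or above a cutoff of the median across tested compounds plus 3 SD, cut at about 8.5% in these data, passing the limit was not always enough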;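 also: compound pretreatment 18-22 h then 72 h combined with doxorubicin; 0% = doxorubicin alone and 100% = vehicle without doxorubicin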); conditions: H69AR viability with doxorubicin, CellTiter-Glo luminescence; at 10 µM; hits give high values
[4] = growth suppression of beta-catenin knockout HCT116, pilot screen, human colon tumor cells (AID 823;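 active = cell viability at or below a set limit in both duplicate runs, the limit being the all-compound median minus 4 SD, cut at about 23% in these data, passing the limit was not always enough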;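 also: 0% = wells killed by 20 µM Hyamine and 100% = untreated DMSO cell wells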); conditions: CellTiter-Glo, 60 h, at 10 µM, hits give low values
[5] = growth suppression of PTEN-deleted HCT116, pilot screen, cell-based, HCT116 clonal line, CellTiter-Glo (AID 824); conditions: 60 h, at 10 µM, hits give low values;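 also: 0% = 20 µM Hyamine control and 100% = vehicle cell control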
[6] = inhibitors of the yeast RAM network, pilot screen, dse1pr::URA3 reporter, 5-FOA selection (AID 869;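 active = inhibition over a set limit, the all-compound mean plus 3 SD, in both replicate runs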;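 also: 0% = DMSO wells with no growth and 100% = 10 µM 1-NA-PP1 with full growth; RAM network block rescues cells from 5-FOA so hits raise OD615 growth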); conditions: S. cerevisiae dse1pr::URA3 5-FOA growth, OD615, 2 d; at 10 µM; hits give high values; strain carries analog-sensitive mutant Cbk1 kinase
[7] = RAM signaling pathway blockade in yeast – S. cerevisiae, Pdr1DBD-CYC8 efflux-inhibited sensitized strain, primary screen (AID 1298;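 active = RAM network inhibition above 8.4% in each of two replicates, 3 SD over the compound average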;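 also: 0% = DMSO untreated cells without growth and 100% = 10 µM 1-NA-PP1 full growth; higher means more yeast growth rescued from 5-FOA killing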); conditions: S. cerevisiae cbk1-as DSE1-URA3 strain, 5-FOA growth OD615, 2 d; at 50 µM; hits give high values

O=C(CCCC(=O)Nc1cccnc1)Nc1cccnc1
inactive: growth inhibition [1] -6.39% | growth inhibition [2] 3.58% | viability increase [3] -0.66% | viability [4] 103% | viability [5] 99.2% | inhibition [6] 0.385% | RAM network inhibition [7] 6.65%

Cc1ccc(NS(=O)(=O)c2cc(C(=O)O)ccc2Cl)cc1
inactive: growth inhibition [1] -5.58% | growth inhibition [2] -5.51% | viability increase [3] -1.55% | viability [4] 100% | viability [5] 95.2% | inhibition [6] 1.16% | RAM network inhibition [7] 7.99%

COc1ccc(N2C(=O)C(CC(=O)O)S/C2=C\C(C)=O)cc1 (stereo unspecified)
inactive: growth inhibition [1] -7.45% | growth inhibition [2] -2.82% | viability increase [3] -0.23% | viability [4] 98% | viability [5] 99.4% | inhibition [6] 0.95% | RAM network inhibition [7] 3.43%

COc1cc(C2C(C(=O)Nc3ccccc3OC)=C(C)Nc3ncnn32)ccc1O (stereo unspecified)
inactive: growth inhibition [1] -14.3% | growth inhibition [2] 14.1% | viability increase [3] -2.38% | viability [4] 100% | viability [5] 95.3% | inhibition [6] 1.42% | RAM network inhibition [7] -0.99%

O=C(CSc1nnc(-c2ccccn2)n1Cc1ccco1)c1ccc(Cl)cc1
inactive: growth inhibition [1] 1.63% | growth inhibition [2] 23.2% | viability increase [3] -2.56% | viability [4] 85.8% | viability [5] 82% | inhibition [6] 2.6% | RAM network inhibition [7] 4.4%

CCn1cc(Br)c(C(=O)Nc2ccc(F)c(Cl)c2)n1
inactive: growth inhibition [1] 0.5% | growth inhibition [2] -5.7% | viability increase [3] -3.96% | viability [4] 84.1% | viability [5] 80.6% | inhibition [6] -0.565% | RAM network inhibition [7] -0.16%

COc1ccc(-c2nnc3ccc(SCC(=O)N4CCCCC4)nn23)cc1OC
inactive: growth inhibition [1] 3.98% | growth inhibition [2] 18.9% | viability increase [3] -4.61% | viability [4] 98.3% | viability [5] 98.9% | inhibition [6] 0.24% | RAM network inhibition [7] 2.36%

COc1ccc(NC(=O)CSc2nnc(Cn3c(=O)sc4ccccc43)n2C)cc1OC
inactive: growth inhibition [1] -10.7% | growth inhibition [2] -14.9% | viability increase [3] -2.38% | viability [4] 86.5% | viability [5] 92.2% | inhibition [6] 1.91% | RAM network inhibition [7] 4.34%

O=C(CCSc1nc(-c2ccc3c(c2)OCO3)cc(C(F)(F)F)n1)NCc1ccco1
inactive: growth inhibition [1] -4.51% | growth inhibition [2] -2.02% | viability increase [3] -2.85% | viability [4] 74.8% | viability [5] 74.6% | inhibition [6] 2.63% | RAM network inhibition [7] 2.97%

CCOC(=O)N1CCC(Nc2cc(C)nc3c(-c4ccccc4OC)c(C)nn23)CC1
inactive: growth inhibition [1] -2.85% | growth inhibition [2] -0.57% | viability increase [3] -6.98% | viability [4] 81.3% | viability [5] 67.8% | inhibition [6] 0.325% | RAM network inhibition [7] 4.72%

Cc1cc(Nc2c(C)cccc2C)n2nc(C)nc2n1
inactive: growth inhibition [1] -4.35% | growth inhibition [2] 7.11% | viability increase [3] -0.85% | viability [4] 104% | viability [5] 111% | inhibition [6] 2.33% | RAM network inhibition [7] 0.16%

O=C1CN(C(=O)c2ccc(Br)o2)C(c2ccccc2)c2cc(F)ccc2N1 (stereo unspecified)
inactive: growth inhibition [1] -12.5% | growth inhibition [2] -28% | viability increase [3] -5.91% | viability [4] 84.9% | viability [5] 78.7% | inhibition [6] 1.08% | RAM network inhibition [7] 2.36%

CC1=C(NCCc2ccccc2)CCC1=O
inactive: growth inhibition [1] 1.6% | growth inhibition [2] -14.4% | viability increase [3] -2.97% | viability [4] 92% | viability [5] 86.2% | inhibition [6] 1.74% | RAM network inhibition [7] 2.7%

Cc1ccc(-c2nc3ncccc3o2)cc1NC(=O)Cc1ccc(Cl)cc1
inactive: growth inhibition [1] -17.4% | growth inhibition [2] -10.8% | viability increase [3] -4.9% | viability [4] 81.8% | viability [5] 82.9% | inhibition [6] 2.07% | RAM network inhibition [7] 1.75%

Cc1ccnc(SCCn2c(N(C)Cc3ccccc3)nc3c2c(=O)n(C)c(=O)n3C)n1
inactive: growth inhibition [1] -15.3% | growth inhibition [2] -13% | viability increase [3] -0.84% | viability [4] 93.3% | viability [5] 88.7% | inhibition [6] -0.475% | RAM network inhibition [7] 5.55%

O=C(c1ccccc1F)N1CCN=C1SCc1cccnc1
inactive: growth inhibition [1] -22.1% | growth inhibition [2] 1.65% | viability increase [3] -1.2% | viability [4] 96.8% | viability [5] 99.8% | inhibition [6] 0.695% | RAM network inhibition [7] 4.47%

CCOc1ccccc1Nc1nnc(Cc2ccccc2Cl)c(=O)[nH]1
inactive: growth inhibition [1] -24.5% | growth inhibition [2] -19.1% | viability increase [3] -2.83% | viability [4] 90.7% | viability [5] 94.6% | inhibition [6] 0.115% | RAM network inhibition [7] 5.74%

CCN(CC)C(=O)c1cc2sc3ccccc3c2s1
inactive: growth inhibition [1] -11.5% | growth inhibition [2] -2.27% | viability increase [3] 0.41% | viability [4] 88.1% | viability [5] 95% | inhibition [6] -0.05% | RAM network inhibition [7] 3.43%

Reference: PubChem BioAssay
